Test [1] has as its target T1, Fatty-acid amide hydrolase 1 (Mus musculus, UniProt O08914).
T1 sequence (O08914 whole entry): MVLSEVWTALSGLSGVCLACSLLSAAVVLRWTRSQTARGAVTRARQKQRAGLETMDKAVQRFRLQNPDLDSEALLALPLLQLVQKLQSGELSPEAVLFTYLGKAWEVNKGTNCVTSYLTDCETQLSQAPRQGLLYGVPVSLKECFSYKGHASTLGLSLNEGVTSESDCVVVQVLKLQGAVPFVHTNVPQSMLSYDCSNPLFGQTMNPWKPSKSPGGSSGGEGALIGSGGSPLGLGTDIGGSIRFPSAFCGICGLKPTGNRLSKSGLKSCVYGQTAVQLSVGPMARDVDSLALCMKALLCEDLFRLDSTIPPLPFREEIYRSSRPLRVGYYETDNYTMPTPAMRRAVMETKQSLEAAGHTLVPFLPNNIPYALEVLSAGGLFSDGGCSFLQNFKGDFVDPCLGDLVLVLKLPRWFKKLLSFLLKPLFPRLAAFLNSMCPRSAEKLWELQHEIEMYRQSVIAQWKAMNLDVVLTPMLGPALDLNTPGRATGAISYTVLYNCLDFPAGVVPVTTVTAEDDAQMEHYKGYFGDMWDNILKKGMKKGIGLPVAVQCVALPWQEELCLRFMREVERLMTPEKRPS
As to the kind of experiment: Mixed-type inhibition of B6CBAF1/J mouse brain FAAH using [3H]AEA as substrate after 10 mins by Dixon plot analysis. The method, boiled down: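 Kinetic study in brain homogenate from male B6CBAF1/J mice (0.3 µg protein per assay). [3H]AEA hydrolysis ran for 10 min at 37 °C in Tris-EDTA buffer, pH 7.4, with the AEA:fatty acid-free BSA ratio held at 1:~4.5. Products were separated on charcoal and counted by scintillation. Competitive, mixed-type and non-competitive fits were compared by Akaike's criterion.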

Test [2] deals with T2, Prostaglandin G/H synthase 2 (Homo sapiens) (UniProt P35354).
T2 sequence (whole entry): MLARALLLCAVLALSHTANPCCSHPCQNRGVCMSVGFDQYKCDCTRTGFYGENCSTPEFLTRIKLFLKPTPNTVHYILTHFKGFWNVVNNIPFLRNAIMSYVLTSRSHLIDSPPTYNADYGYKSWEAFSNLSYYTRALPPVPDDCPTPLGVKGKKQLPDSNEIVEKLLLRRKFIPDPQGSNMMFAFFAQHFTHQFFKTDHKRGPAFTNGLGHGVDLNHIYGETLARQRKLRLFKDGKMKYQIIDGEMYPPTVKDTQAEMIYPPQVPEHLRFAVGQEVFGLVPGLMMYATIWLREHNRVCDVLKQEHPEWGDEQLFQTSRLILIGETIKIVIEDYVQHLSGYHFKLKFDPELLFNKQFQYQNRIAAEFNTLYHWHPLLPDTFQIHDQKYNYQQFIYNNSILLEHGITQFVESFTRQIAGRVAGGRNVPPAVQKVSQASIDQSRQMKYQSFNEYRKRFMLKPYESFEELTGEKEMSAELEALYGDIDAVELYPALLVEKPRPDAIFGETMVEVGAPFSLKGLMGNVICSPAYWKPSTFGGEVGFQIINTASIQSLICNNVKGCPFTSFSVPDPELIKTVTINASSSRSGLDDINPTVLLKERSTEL
The test is described as follows: Inhibition of recombinant human COX2 using arachidonic acid/2-AG as substrate after 5 mins. The essentials: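 Oxygen-electrode assay at room temperature in 0.1 M Tris-HCl, pH 7.4, with 1 µM haematin, 2 mM phenol, 5 mM EDTA and 10 µM (final) arachidonic acid or 2-AG. Compound in EtOH was added and a 5 min baseline recorded. The reaction was started with ovine COX-1 or human recombinant COX-2 (200 U), and oxygen consumption was read in 10 s blocks. Means ± SEM, n = 3-4.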

The target of test [3] is T3, Fatty-acid amide hydrolase 1 (Rattus norvegicus) (UniProt P97612).
T3 sequence (whole entry): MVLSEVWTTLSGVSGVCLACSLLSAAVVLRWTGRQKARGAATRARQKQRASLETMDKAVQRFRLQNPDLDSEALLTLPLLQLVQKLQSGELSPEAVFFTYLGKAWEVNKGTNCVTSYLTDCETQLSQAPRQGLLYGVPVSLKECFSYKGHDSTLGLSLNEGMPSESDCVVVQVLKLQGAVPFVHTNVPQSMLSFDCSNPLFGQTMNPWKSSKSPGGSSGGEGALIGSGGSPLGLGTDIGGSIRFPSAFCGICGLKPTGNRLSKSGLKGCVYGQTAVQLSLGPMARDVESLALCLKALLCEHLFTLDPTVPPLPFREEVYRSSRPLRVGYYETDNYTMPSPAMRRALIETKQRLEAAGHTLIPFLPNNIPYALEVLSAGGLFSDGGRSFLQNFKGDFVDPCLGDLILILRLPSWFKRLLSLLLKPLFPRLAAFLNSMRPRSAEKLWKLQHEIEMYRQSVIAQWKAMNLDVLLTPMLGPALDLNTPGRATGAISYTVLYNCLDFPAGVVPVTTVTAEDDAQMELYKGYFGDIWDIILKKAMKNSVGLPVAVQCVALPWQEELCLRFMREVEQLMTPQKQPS
The test is described as follows: Inhibition of rat brain FAAH using [3H]AEA as substrate after 10 mins in presence of N-(3-Chloropyridin-2-yl)-2-(4-((2-(trifluoromethyl)pyridin-4-yl)amino)phenyl)propanamide by liquid scintillation counting analysis. The method, boiled down:
(§1)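 Rat (Wistar or Sprague-Dawley) brain homogenate without cerebella, washed and pre-incubated 15 min at 37 °C to clear endogenous substrate. Compound (in ethanol or DMSO) was mixed with 1 µg protein on ice in 10 mM Tris-HCl, 1 mM EDTA, pH 7.4. Reaction used 0.5 µM [3H]AEA with fatty acid-free BSA for 10 min at 37 °C. It was stopped with charcoal/HCl, and supernatant tritium was counted. ≥5 half-log concentrations, ≥3 experiments; maximum inhibition = 100 − fitted bottom.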

Test [4] has as its target T4, Fatty-acid amide hydrolase 1 (Rattus norvegicus, UniProt P97612).
T4 sequence (P97612 whole entry): T3 sequence (whole entry)
The test is described as follows: Inhibition of rat brain FAAH using [3H]AEA as substrate after 10 mins by liquid scintillation counting analysis. The essentials: as §1

Test [5] deals with T3, Fatty-acid amide hydrolase 1 (Rattus norvegicus). The test is described as follows: Inhibition of rat brain FAAH at 0.3 to 100 uM using [3H]AEA as substrate after 10 mins by liquid scintillation counting analysis relative to control. The method, boiled down:
as §1

The source made the active and inactive calls.

Regarding `Cc1cccnc1NC(=O)C(C)c1ccc(Nc2ccnc(C(F)(F)F)c2)cc1` (stereo unspecified), in test [1], the Ki is 6300 nM. Besides, the inhibition entry in test [2] was “inactive”. Moreover, the inhibition entry in test [3] is “Active”. In addition, the IC50 in test [4] (read-out: IC50) is 590 nM; in test [4] (read-out: pIC50 (converted)), 589 nM. In test [5], this molecule showed an Imax of 100%.

Molecule `CC(C(=O)Nc1ncccc1Cl)c1ccc(Nc2ccnc(C(F)(F)F)c2)cc1` (stereo unspecified) displayed an inhibitory constant (Ki) in test [1] of 3000 nM. The inhibition result in test [2] was “inactive”. The IC50 was 58 nM in test [4] (read-out: IC50) and 57.5 nM in test [4] (read-out: pIC50 (converted)). Moreover, the Imax in test [5] turned out to be 100%.

The term Ki denotes the dissociation constant of the complex between target and ligand, obtained from inhibition or displacement. Read a low Ki as higher affinity.
